Series [1] concerns CXCR2. In words: CXCR2 expression in human PB neutrophils. The class given is cell-based. The method, boiled down: (§1)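 Peripheral blood neutrophils came from healthy donors or cancer patients. They were collected at the Histopaque 1.077/1.119 interphase after double-density gradient centrifugation, followed by RBC lysis, with CD15 staining to confirm purity. Cells were exposed to 10 μM test compound for 1–4 h. Receptor mRNA was measured by SYBR Green qPCR normalized to β-actin, and surface level by flow cytometry.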

The next series concerns BM neutrophils. The series is described as follows: Transwell chemotaxis of mouse neutrophils toward CXCL1. The series is classed as cell-based. A digest of the protocol:
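Bone marrow Ly6G+ neutrophils were MACS-isolated (>95% pure) and pre-incubated with 10 μM test compound for 2 h. They were placed in a 3 μm Transwell, 0.1 × 10^6 cells on top, with CXCL1 in Advanced RPMI below. After 1 h at 37°C, migrated cells were counted. Spontaneously migrating cells were subtracted.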

A further series concerns T cells. In words: T cell proliferation, human PB MNC stimulated with CD3/CD28 Dynabeads. The class given is cell-based. The following applies: 10 μM pre-treatment 2h; healthy donors or cancer patients; 72h. A digest of the protocol:
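Peripheral blood mononuclear cells (Ficoll-Paque; healthy donors or multiple myeloma patients) were labeled with CellTrace Far Red. Cells were pre-treated for 2 h with 10 μM test compound or DMSO vehicle and stimulated with CD3/CD28 Dynabeads for 72 h. Dye dilution was read by flow cytometry in gated CD4+ and CD8+ T cells.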

For a further series, the system named is CD4+ T cells. In words: IFN-γ production by human T cells. The series is classed as cell-based. The note with it: 10 μM pre-treatment; 5h stimulation. The method, boiled down: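 Peripheral blood mononuclear cells from healthy donors or multiple myeloma patients were Ficoll-Paque isolated. Cells were pre-treated with 10 μM test compound or DMSO vehicle, then stimulated for 5 h with a cell stimulation cocktail with or without protein transport inhibitors. IFN-γ and IL-2 were measured by flow cytometry in gated CD4+ and CD8+ T cells.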

The test system of series [2] is CXCR4. The series is described as follows: CXCR4 expression in human PB neutrophils. The class given is cell-based. The method, boiled down:
as §1

A further series addresses PAD (Mus musculus, UniProt Q9Z183). The series is described as follows: PAD activity assay in BM neutrophils of tumor-bearing mice. The series is classed as cell-based. The note with it: BM Ly6G+ cells pretreated for 2h with GSK484. The method, boiled down: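 Bone marrow Ly6G+ cells (MACS) from tumor-free or tumor-bearing mice were pretreated for 2 h with inhibitor. Cells were lysed at 1×10^8 cells/mL and lysates incubated with 10 mM BAEE for 30 min at 37°C. Colour reagent (acids, ammonium iron sulfate, DAMO, thiosemicarbazide) was added, samples heated at 95–100°C for 15 min, and absorbance read at 540 nm.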

For another series, the system named is mouse neutrophils. The series is described as follows: Viability / toxicity in mouse neutrophils. The series is classed as cell-based.
In series [3] the test system is CXCR4. The series is described as follows: CXCR4 surface expression on neutrophils differentiated in vitro from HPC. The series is classed as cell-based, mouse. The following applies: 10 μM. A digest of the protocol: (§2)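 Bone marrow hematopoietic progenitors were lineage-depleted and cultured in RPMI with GM-CSF (20 ng/mL), with or without 25% LLC tumor explant supernatant and with or without 10 μM test compound. The supernatant came from ~1.5 cm tumors, minced, incubated overnight at 37°C and 0.22 μm filtered. Surface CXCR2/CXCR4 was measured by flow cytometry.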

A further series deals with Mouse HPC. The series is described as follows: HPC differentiation in vitro with GM-CSF with or without LLC TES. The series is classed as cell-based. The following applies: 10 μM; presence or absence of TES; 5 days of culture. The method, boiled down:
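Bone marrow HPC from WT or PAD4 KO mice were lineage-depleted and differentiated in RPMI with GM-CSF (20 ng/mL), with or without 25% LLC explant supernatant and with or without 10 μM test compound, for 5 days. Proportion and absolute number of Ly6G+ cells were determined by flow cytometry in Aqua-negative cells.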

For series [4], the system named is CXCR2. In words: CXCR2 surface expression on neutrophils differentiated in vitro from HPC. The following applies: 10 μM. The class given is cell-based, mouse. The method, boiled down:
as §2

Series [5] has as its system human neutrophils. The series is described as follows: Viability of human neutrophils. The class given is cell-based. The note with it: four-hour treatment, 10 μM.
The subject of another series is Ly6G+ cells. In words: Suppression assay with Ly6G+ cells generated from HPC in the presence of TES. The class given is cell-based, mouse.
Series [6] relates to human neutrophils. The series is described as follows: Chemotaxis of human neutrophils toward IL-8. The series is classed as cell-based. The following applies: 10 μM for 4h. The method, boiled down: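 Human neutrophils were treated with 10 μM test compound for 4 h. They were then placed in a 3 μm pore Transwell, 0.1 × 10^6 cells in Advanced RPMI in the insert, with chemoattractant in medium below. After 1 h at 37°C and 5% CO2, migrated cells in the bottom well were counted.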

The next series concerns B16F10. In words: Viability of B16F10 tumor cell line in vitro. The series is classed as cell-based, mouse.
For series [7], the system named is BM and spleen neutrophils. The class given is in vivo, mouse. The note with it: neutrophils from JBI-589-treated LL2-bearing mice re-stimulated in vitro with LL2 cell supernatant.
The test system of series [8] is CXCR2. In words: CXCR2 expression on neutrophils treated with JBI-589 in vitro. The series is classed as cell-based.
The test system of another series is B16F10 tumors. The series is described as follows: B16F10 tumor model in mice. The class given is in vivo, mouse. The note with it: B16F10-bearing mice; 50 mg/kg b.i.d., daily, oral gavage. A digest of the protocol: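 Male and female mice, 6–8 weeks old, were given 0.3× 10^6 B16F10 cells s.c. into the right flank. Cells were grown in DMEM with 10% FBS and were Mycoplasma-negative. Test compound was given by oral gavage. Read-out was the kinetics of primary tumor growth.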

Series [9] concerns CXCR2. In words: CXCR2 surface expression on Ly6G+ cells from treated LL2-bearing mice. The series is classed as in vivo, mouse. The note with it: JBI-589 treated LL2-bearing mice. The method, boiled down:
(§3)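 LL2 cells (0.3× 10^6) were injected s.c. into the right flank. Mice received test compound at 50 mg/kg b.i.d. daily by oral gavage. Cells were Fc-blocked for 10 min, then antibody-stained for 20 min on ice with Live/Dead Aqua. Surface receptor was measured by flow cytometry on CD45+CD11b+Ly6G+ cells.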

Another series concerns histone H3. The series is described as follows: PMA-induced citrullination of histone H3 in mouse neutrophils. The class given is cell-based. The following applies: in vitro.
A further series relates to M-MDSC, TAM, PMN-MDSC. The series is described as follows: Suppression assay with myeloid cells isolated from treated mice. The class given is in vivo, mouse. The note with it: cells from JBI-589-treated mice.
The next series has as its system LL2. The series is described as follows: Viability of LL2 tumor cell line in vitro. The class given is cell-based, mouse.
A further series has as its system M-MDSC, TAMs. In words: Gene expression in spleen M-MDSC or TAMs treated in vitro. The series is classed as cell-based, mouse. The note with it: in vitro treatment of spleen M-MDSC or TAMs from LL2-bearing mice.
The subject of series [10] is CXCR4. In words: CXCR4 surface expression on Ly6G+ cells from treated LL2-bearing mice. The series is classed as in vivo, mouse. The note with it: JBI-589 treated LL2-bearing mice. The method, boiled down: as §3
For a further series, the system named is LL2 tumors. In words: LL2 tumor model in mice. The class given is in vivo, mouse.
Series [11] in a line: Pharmacokinetic study in mice, oral. The series is classed as in vivo, Balb/c male mice. The note with it: 10 mg/kg via oral gavage. The method, boiled down: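 Male Balb/c mice (6–8 weeks, 22–25 g) received 10 mg/kg test compound by oral gavage, as a suspension in Tween-80 and 0.5% methyl cellulose. Sparse blood sampling (~100 μL; three mice per point) was done at 0.25–24 h into K2EDTA tubes. Plasma was separated by centrifugation at 10,000 rpm for 5 min at 4°C.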

The mark [12] stands for this setting: 10 μM for 4h, healthy donors and cancer patients, flow cytometry.

Results on two compounds are retold here after publication PMC9532374 (Cancer research, 2022).

Sequence of PAD (Q9Z183 whole entry): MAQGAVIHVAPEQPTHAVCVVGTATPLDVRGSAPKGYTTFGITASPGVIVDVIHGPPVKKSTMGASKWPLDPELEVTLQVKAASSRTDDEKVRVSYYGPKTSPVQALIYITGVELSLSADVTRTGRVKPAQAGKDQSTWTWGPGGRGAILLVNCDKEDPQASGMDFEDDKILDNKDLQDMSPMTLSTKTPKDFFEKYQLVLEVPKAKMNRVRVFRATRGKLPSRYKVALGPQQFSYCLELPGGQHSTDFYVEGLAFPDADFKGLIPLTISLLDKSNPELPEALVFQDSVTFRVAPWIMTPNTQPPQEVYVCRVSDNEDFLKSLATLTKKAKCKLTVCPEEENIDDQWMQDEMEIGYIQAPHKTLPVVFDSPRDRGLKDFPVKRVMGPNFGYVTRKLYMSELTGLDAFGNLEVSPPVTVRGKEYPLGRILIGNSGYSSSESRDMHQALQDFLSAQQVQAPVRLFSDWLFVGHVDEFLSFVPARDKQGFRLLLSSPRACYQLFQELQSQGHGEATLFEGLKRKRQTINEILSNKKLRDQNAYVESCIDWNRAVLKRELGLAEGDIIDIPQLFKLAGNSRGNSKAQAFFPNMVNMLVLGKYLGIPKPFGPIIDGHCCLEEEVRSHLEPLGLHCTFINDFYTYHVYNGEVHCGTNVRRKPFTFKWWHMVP

Consider `COc1cc(C(=O)N2CC[C@@H](O)[C@@H](N)C2)cc2nc(-c3cc4ccccc4n3CC3CC3)n(C)c12` [GSK484], for which the “CXCR2 receptor expression in neutrophils” value with CXCR2 [1] (setting [12]) is on record as “dramatically reduced”. For the same compound, in the series with CXCR2 [1] (4h after treatment, 10 μM, HD neutrophils, time course), the “CXCR2 receptor (surface) level” value is recorded as “significant downregulation”. Also, the “surface level of CXCR2 protein” value in the series on CXCR2 [1] (one-hour treatment, 10 μM, HD neutrophils) is given as “not affecting”. In the series with CXCR2 [1] (one-hour treatment, 10 μM, HD neutrophils, qPCR), the CXCR2 gene expression result is listed as “significantly downregulated”. In the series on BM neutrophils (BM neutrophils pre-incubated with 10 μM for 2h), the “CXCL1-induced chemotaxis of neutrophils” value is recorded as “reduced”. Also, in the series with T cells, the T cell proliferation entry was “slightly decreased”. Besides, the “IFN-γ production by CD4+ T cells” value with CD4+ T cells is on record as “reduced IFN-γ production”. For the same compound, the “gene or protein expression of CXCR4” value in the series on CXCR4 [2] (10 μM for 1–4h, HD neutrophils) was “did not affect”. In the series on CXCR4 [2] (setting [12]), the “neutrophil CXCR4 receptor expression” value is recorded as “did not affect expression”. On PAD, the “tumor-induced up-regulation of PAD activity in PMN” value is “completely abrogated”. In addition, the viability of neutrophils entry in the series with mouse neutrophils (mouse neutrophils) is “did not affect”; in the series with human neutrophils [5], “did not affect viability”. Besides, the “CXCR4 expression in the presence of TES” value in the series on CXCR4 [3] (with LLC TES) is “reduced its expression in the presence of TES”. Also, the “CXCR4 expression in control” value in the series on CXCR4 [3] (without TES) was “slightly decreased”. For the same compound, the “HPC differentiation (proportion and absolute number of Ly6G+ cells)” value in the series with Mouse HPC is given as “had no effect”. Besides, the “up-regulation of CXCR2 in the presence of TES” value with CXCR2 [4] (with LLC TES) was “abrogated up-regulation of CXCR2”. For the same compound, the “baseline CXCR2 expression” value in the series with CXCR2 [4] (without TES) was “reduced baseline CXCR2 expression”. In addition, the “immune suppressive activity of Ly6G+ cells generated in the presence of TES” value in the series on Ly6G+ cells (inhibitor present during HPC differentiation) is “did not abrogate”. In addition, in the series on human neutrophils [6], the “chemotaxis of neutrophils toward IL-8” value was “decreased chemotaxis”.

On to `Cc1c(-c2cc3ccccc3n2Cc2ccc(F)cc2)nc2cc(C(=O)N3CCC[C@@H](N)C3)ccn12` [JBI-589, (R)-(3-aminopiperidin-1-yl)(2-(1-(4-fluorobenzyl)-1H-indol-2-yl)-3-methylimidazo[1,2-a]pyridin-7-yl)methanone], for which the “viability of B16F10 tumor cell line” value with B16F10 was “No effect”. For the same compound, the “NET formation by BM and spleen neutrophils” value in series [7] was “unable to produce NETs”. Moreover, the “CXCR2 expression on neutrophil” value in the series on CXCR2 [8] was “significantly downregulated”. For the same compound, the “CXCL1-induced migration of neutrophils” value in the series on BM neutrophils (in vitro, JBI-589) is listed as “reduced”. The primary tumor growth result in the series with B16F10 tumors is listed as “markedly reduced”; in the series on LL2 tumors (LL2-bearing mice, 50 mg/kg, twice a day, daily, oral gavage), “markedly reduced”. Besides, the “CXCR2 receptor expression in Ly6G+ cells” value in the series with CXCR2 [9] is “significant down-regulation”. Moreover, in the series on histone H3, the “PMA-induced citrullination of histone H3” value is recorded as “inhibited PMA-induced citrullination of histone H3 in mouse neutrophils in a dose-dependent manner”. Further, the “suppressive activity of M-MDSC, TAM and PMN-MDSC” value in the series with M-MDSC, TAM, PMN-MDSC is reported as “did not affect suppressive activity”. Moreover, the “viability of LL2 tumor cell line” value in the series with LL2 was “No effect”. Further, the “expression of genes encoding soluble factors involved in pro-tumorigenic effect” value in the series on M-MDSC, TAMs was “did not affect”. In addition, the “CXCR4 receptor expression in Ly6G+ cells” value with CXCR4 [10] is on record as “but not CXCR4”. For the same compound, the “infiltration of tumor tissues with activated CD8+ and CD4+ T cells” value with LL2 tumors (LL2-bearing mice) is given as “increased infiltration”. Besides, the “frequency of LSK, GMP, CMP and MEP and their proliferation in spleens” value with LL2 tumors (LL2-bearing mice, treated vs control) is “No differences”. Also, the lung metastatic lesions result with LL2 tumors (LL2-bearing mice, IVIS) was “almost undetectable”. Moreover, the “inhibition of primary tumor growth by ICB on addition of JBI-589” value in the series with LL2 tumors (LL2-bearing mice, JBI-589 50 mg/kg b.i.d. plus anti-CTLA-4 and anti-PD-1 antibodies) is recorded as “significantly enhanced”. The “presence of tumor-associated neutrophils” value in the series with LL2 tumors (LL2-bearing mice, flow cytometry) is “significant decrease”. Also, the “cellularity of the BM” value in the series with LL2 tumors (mouse, in vivo) was “did not affect”. Also, the “toxicity in mouse neutrophils” value in the series on mouse neutrophils (in vitro, JBI-589) was “without noticeable toxicity”. In addition, the oral bioavailability entry in series [11] was “excellent oral bioavailability”. The “suppressive activity of Ly6G+ cells generated in vitro from HPC in the presence of TES” value in the series with Ly6G+ cells (JBI-589) was “no effect”.
